Test results taken from PubChem BioAssay.
Active and inactive are the calls of the source.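 The calls were made as follows, unless noted: active = fluorescence slope higher than the sample average by over 3 SD (cut at about -0.22 in these data, passing the limit was not always enough); inactive = the rest.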

Legend:
[1] = inhibitors of TNFa-induced NFkB p65 translocation, primary screen, imaging, HUVEC, MLSMR starter and 10KST1 sets (AID 438;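 active = inhibition above 20% together with a positive visual image hit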;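 also: compound added about 3h40 before a 20 min TNFalpha stimulation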;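 as to inhibition: signal is the nuclear over cytoplasmic p65 intensity ratio per well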); settings: HUVEC TNFa-induced p65 nuclear translocation; cell count: measured here: nuclei count (cytotoxicity indicator), at 2.08 µM; inhibition: at 2 µM, stronger effect = higher value, 0% TNFa-plus-vehicle, 100% no-TNFa wells
[2] = endothelial E-selectin expression blockers – imaging, HUVEC, immunofluorescence, MLSMR starter and 10KST1 sets, primary screen (AID 487;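 active = visually confirmed hit in the image check and inhibition above 20%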;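 as to inhibition: signal is fraction of cell area covered by stained E-selectin grains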;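 as to nuclei count: 100% = median nuclei count of all wells on the same plate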); settings: HUVEC TNFalpha-induced E-selectin immunofluorescence imaging, at 2 µM; inhibition: stronger effect = higher value; nuclei count: measured here: cell number, toxicity
[3] = Primary imaging screen for DUSP6 inhibitors that restore phospho-Erk in transfected HeLa cells, chemical complementation (AID 609;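 active = compounds giving at least 50% inhibition in the cell-based MKP-3 phosphatase rescue imaging test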;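 as to inhibition: phospho-Erk level distribution per well compared with pooled transfected vehicle control wells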); settings: HeLa MKP-3 transfected, phospho-Erk imaging KS statistic, at 10 µM, cells stimulated with TPA for 15 min
[4] = target: Dual specificity protein phosphatase 6 (Homo sapiens) (UniProt Q16828); assay: as above; settings: HeLa MKP-3 transfected, phospho-Erk imaging KS statistic; at 10 µM; stronger effect = higher value; cells stimulated with TPA for 15 min
Chain of Dual specificity protein phosphatase 6 (Homo sapiens) (Q16828 whole entry, looked up): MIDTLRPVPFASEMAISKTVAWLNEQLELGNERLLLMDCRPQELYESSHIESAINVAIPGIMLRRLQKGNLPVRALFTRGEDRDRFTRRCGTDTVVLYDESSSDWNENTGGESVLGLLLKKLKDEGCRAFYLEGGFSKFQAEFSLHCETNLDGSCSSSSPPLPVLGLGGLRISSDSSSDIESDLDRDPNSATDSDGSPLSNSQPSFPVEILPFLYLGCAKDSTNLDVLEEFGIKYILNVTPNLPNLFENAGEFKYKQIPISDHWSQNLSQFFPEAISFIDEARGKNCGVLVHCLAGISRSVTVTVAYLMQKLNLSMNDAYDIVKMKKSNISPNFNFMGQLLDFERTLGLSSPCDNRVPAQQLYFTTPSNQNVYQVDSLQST

[5] = target: Voltage-gated potassium channel subunit beta-2 (Rattus norvegicus) (UniProt P62483); assay: inhibitors of rat Kvbeta2 reductase activity – biochemical, NADPH fluorescence, primary screen (AID 622); settings: recombinant KvBeta, 4-cyanobenzaldehyde reduction, at 10 µM, stronger effect = higher value;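 also: slope of raw intensity against log time taken from 70 to 1610 s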
Chain of Voltage-gated potassium channel subunit beta-2 (Rattus norvegicus) (P62483 whole entry, looked up): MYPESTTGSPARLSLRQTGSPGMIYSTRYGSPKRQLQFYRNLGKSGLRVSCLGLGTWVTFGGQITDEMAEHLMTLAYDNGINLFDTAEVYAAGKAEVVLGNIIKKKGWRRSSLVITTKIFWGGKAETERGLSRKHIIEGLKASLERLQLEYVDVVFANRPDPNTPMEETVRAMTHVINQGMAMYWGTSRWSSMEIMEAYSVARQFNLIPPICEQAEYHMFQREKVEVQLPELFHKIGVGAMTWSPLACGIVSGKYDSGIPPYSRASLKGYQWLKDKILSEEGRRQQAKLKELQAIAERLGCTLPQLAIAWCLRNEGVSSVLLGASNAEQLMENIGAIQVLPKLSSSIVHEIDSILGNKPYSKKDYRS

[6] = target: Voltage-gated potassium channel subunit beta-2 (Rattus norvegicus) (UniProt P62483); assay: enhancers of rat Kvbeta2 NADPH turnover – biochemical, NADPH fluorescence, primary screen (AID 623;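 active = NADPH fluorescence slope more negative than the mean of all samples by about 3 SD, 99.7% confidence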;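 also: fluorescence intensity change per second fitted from 20 to 320 s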); settings: Recombinant KvBeta, NADPH fluorescence decrease slope, 10 min; at 10 µM; stronger effect = lower value
[7] = target: Alpha-2C adrenergic receptor (Homo sapiens) (UniProt P18825); assay: compounds altering alpha2C-coupled GIRK flux – cell-based, HEK293 alpha2C/GIRK1/2, thallium flux, primary screen (AID 624;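 active = fluorescence slope after compound addition differing from the mean of all screened samples at 99.7% confidence, in either direction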;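 also: slope of fluorescence ratio to pre-addition baseline per second over 15 to 24 s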); settings: thallium flux BTC fluorescence, at 10 µM, actives lie on both sides
Chain of Alpha-2C adrenergic receptor (Homo sapiens) (P18825 whole entry, looked up): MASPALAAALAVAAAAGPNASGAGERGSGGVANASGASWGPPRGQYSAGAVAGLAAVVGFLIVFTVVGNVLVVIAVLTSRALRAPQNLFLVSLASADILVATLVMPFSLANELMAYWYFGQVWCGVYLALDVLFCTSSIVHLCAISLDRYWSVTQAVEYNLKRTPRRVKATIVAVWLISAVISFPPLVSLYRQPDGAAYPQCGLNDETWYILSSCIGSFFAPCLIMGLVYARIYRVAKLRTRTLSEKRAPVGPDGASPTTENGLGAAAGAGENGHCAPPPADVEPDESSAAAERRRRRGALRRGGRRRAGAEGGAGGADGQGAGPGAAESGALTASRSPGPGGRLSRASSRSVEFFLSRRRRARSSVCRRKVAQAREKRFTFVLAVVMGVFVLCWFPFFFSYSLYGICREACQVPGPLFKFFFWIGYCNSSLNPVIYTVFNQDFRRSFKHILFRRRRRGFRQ

[8] = inhibitors of larval lipid processing in zebrafish, primary screen, whole organism, PED6 fluorescence, gall bladder and intestine (AID 686;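 active = a full or partial loss of lipid-probe fluorescence in the fish gall bladder, intestine or both, judged by eye; inactive = no fluorescence loss, or compound toxic to the fish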;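 also: larvae 5 to 7 days old with five fish per well; signal comes from phospholipase A2 cleavage of quenched PED6 carried via bile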); settings: Zebrafish larvae PED6 lipid processing, fluorescence scoring; screened at 20 µM (by protocol)
Method in brief: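 Incubation: overnight exposure of larvae to compound plus PED6 / Test system: live zebrafish larvae aged 5-7 days, whole organism / Amount: 5 larvae per well / Read-out basis: visual per-well fluorescence inhibition score / Signal: visual fluorescence microscopy scoring of gall bladder, gut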

[9] = loss of swimming-algae plug formation – whole organism, Chlamydomonas reinhardtii, WT vs cilia-less mutant, absorbance, 96-well, primary screen (AID 463189;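 active = inhibition at or above 50% relative to wild type and mutant plate controls; inactive = inhibition below 50%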;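 also: 0% = wild type cc124 cells in DMSO and 100% = ciliumless bld1 mutant cells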); settings: Chlamydomonas reinhardtii gravitaxis, OD600 absorbance, 2 days; at 10 µM; stronger effect = higher value
[10] = measured here: cell density z-score
[11] = measured here: nuclear c-Myc green intensity z-score
[12] = measured here: nuclear pErk red intensity z-score, stronger effect = higher value

SMILES | cell count [1] | inhibition [1] | inhibition [2] | nuclei count [2] [%] | z-score [3, 10] | z-score [3, 11] | z-score [3, 12] | inhibition [4] | fluorescence slope [5] | NADPH fluorescence slope [6] | slope [7] | outcome [8] | inhibition [9]
CCOC(=O)C1=C(CSc2nc3c(cc2C#N)CCC3)OC(N)=C(C#N)C1c1ccccc1 (stereo not drawn) | 514 | -16.1% (inactive) | -90.1% (inactive) | 118 | -0.196 | 0.0665 | -0.283 | -0.674% (inactive) | -0.426 (inactive) | 5.2e-06 (inactive) | 0.00558 (inactive) | inactive | 5.98% (inactive)
COC(=O)/C(=C1/Oc2cc(C)oc(=O)c2S1)C(F)(F)F | 330 | -2.4% (inactive) | -59.5% (inactive) | 177 | 1.64 | 0.462 | 0.469 | 28% (inactive) | -0.427 (inactive) | -0.000106 (inactive) | 0.0045 (inactive) | inactive | 5.01% (inactive)
COc1ccc(OCC(=O)N2CCN(C(=O)c3cccc4ccccc34)CC2)cc1 | 413 | -2.6% (inactive) | -293% (inactive) | 133 | -0.479 | 0.976 | -0.768 | 3.66% (inactive) | -0.448 (inactive) | -1.4e-05 (inactive) | 0.00599 (inactive) | inactive | 0.794% (inactive)
CNS(=O)(=O)c1cccc2nsnc12 | 592 | -20.7% (inactive) | -98.5% (inactive) | 141 | -1.23 | 0.529 | 1.87 | -15% (inactive) | -0.51 (inactive) | -3.5e-05 (inactive) | 0.005 (inactive) | inactive | 11.1% (inactive)
CN(C)CC(O)COc1cccc(OCC(O)CN(C)C)c1 (stereo not drawn) | 433 | -6.5% (inactive) | -137% (inactive) | 155 | -1.38 | -0.215 | 0.992 | -7.28% (inactive) | -0.4 (inactive) | -4.2e-05 (inactive) | 0.00531 (inactive) | inactive | -5.71% (inactive)
CC(C)NC(=O)N1CCOCCOCCN(C(=O)NC(C)C)CCOCCOCC1 | 513 | -16.8% (inactive) | -142% (inactive) | 144 | 2.53 | -2.34 | -0.54 | 13.9% (inactive) | -0.538 (inactive) | -6.1e-05 (inactive) | 0.00725 (inactive) | inactive | 11.9% (inactive)
N#Cc1c(N)nc(SCc2ccccn2)c(C#N)c1-c1cccs1 | 526 | -6.5% (inactive) | -189% (inactive) | 176 | 0.739 | 1.34 | -0.969 | 4.25% (inactive) | -0.289 (inactive) | 1.5e-05 (inactive) | 0.00485 (inactive) | inactive | 1.02% (inactive)
CC(C)Nc1nc(NC(C)C)nc(N(C)n2cnnc2)n1 | 629 | -8.8% (inactive) | 27.2% (inactive) | 188 | 0.189 | -1.82 | 0.165 | 20.8% (inactive) | -0.482 (inactive) | -0.000155 (inactive) | 0.0051 (inactive) | inactive | -5.15% (inactive)
C=CCn1c(SCC(=O)OC)nc2sc3c(c2c1=O)CCN(C)C3 | 489 | 5.2% (inactive) | -55.9% (inactive) | 177 | 0.349 | 0.211 | -0.762 | 1.48% (inactive) | -0.234 (inactive) | -1.8e-05 (inactive) | 0.00333 (inactive) | inactive | -3.61% (inactive)
COc1cccc(-c2nc(N3CCC(C)CC3)c3ccccc3n2)c1O | 573 | -3.3% (inactive) | 48.3% (inactive) | 120 | 0.534 | -0.819 | 1.15 | -12.3% (inactive) | -0.409 (inactive) | -3.4e-05 (inactive) | 0.00378 (inactive) | inactive | 9.22% (inactive)
O=S(=O)(c1ccccc1)N1CCC(N2CCN(c3ccccc3)CC2)CC1 | 454 | -26.3% (inactive) | -98.2% (inactive) | 140 | -1.37 | -0.201 | -1.07 | -3.95% (inactive) | -0.326 (inactive) | 1.7e-05 (inactive) | 0.006 (inactive) | inactive | 1.95% (inactive)
COc1ccc(OC)c(C2NC(=O)c3sc(=S)n(-c4ccccc4)c3N2)c1 (stereo not drawn) | 612 | -8.4% (inactive) | -60.3% (inactive) | 159 | -1 | 0.762 | 1.43 | -6.86% (inactive) | -0.369 (inactive) | -6.5e-05 (inactive) | 0.00525 (inactive) | inactive | -6.25% (inactive)
CCC1(C)Cc2c(sc3c2c(=O)n(C)c2nnc(SCc4ccccc4)n32)CO1 (stereo not drawn) | 584 | 1.3% (inactive) | -171% (inactive) | 156 | -0.0769 | -0.7 | -1.21 | 3.56% (inactive) | -0.286 (inactive) | -6.4e-06 (inactive) | 0.00603 (inactive) | inactive | 16.4% (inactive)
CSc1nc(N)c(C#N)c(-c2ccccc2Cl)c1C#N | 361 | -5.2% (inactive) | 16.8% (inactive) | 95 | -2.2 | 1.67 | -0.0312 | -2.07% (inactive) | -0.456 (inactive) | -0.000311 (inactive) | 0.00479 (inactive) | inactive | -18.7% (inactive)
CC(=O)c1c(N)nc2n(c1=O)CCCCC2 | 354 | -4.7% (inactive) | -5.5% (inactive) | 162 | 0.366 | 0.179 | 0.934 | 9.42% (inactive) | -0.392 (inactive) | -0.000138 (inactive) | 0.0044 (inactive) | inactive | 24.2% (inactive)
COc1ccc(-c2oc3ncn4nc(COc5ccccc5)nc4c3c2-c2ccc(OC)cc2)cc1 | 621 | -7.9% (inactive) | -75% (inactive) | 194 | -0.444 | -0.952 | -0.924 | -15% (inactive) | -0.327 (inactive) | -1.2e-05 (inactive) | 0.0133 (inactive) | inactive | -3.79% (inactive)
CCOc1cc(CN2CCOCC2)cc(C(C)=O)c1 | 617 | -3.9% (inactive) | -113% (inactive) | 110 | 1.86 | 1.2 | -0.466 | 15.1% (inactive) | -0.573 (inactive) | -1.5e-05 (inactive) | 0.00527 (inactive) | inactive | 38.5% (inactive)
O=C(O)C(Cc1c[nH]c2ccccc12)NS(=O)(=O)c1cccc2nsnc12 (stereo not drawn) | 564 | -1.2% (inactive) | -96.3% (inactive) | 160 | -0.832 | -0.134 | 0.46 | 19.1% (inactive) | -0.487 (inactive) | -5.5e-05 (inactive) | 0.00789 (inactive) | inactive | -3.63% (inactive)
O=c1c2c3c(sc2n2cnnc2n1Cc1ccccc1)CN(Cc1ccccc1)CC3 | 620 | -1.6% (inactive) | 66.2% (inactive) | 104 | 0.015 | 0.568 | 0.295 | 6.04% (inactive) | -0.427 (inactive) | -1.4e-05 (inactive) | 0.0049 (inactive) | inactive | 22.4% (inactive)
COc1ccc(/C=N/n2cncn2)cc1CSc1ccccn1 | 302 | -17.2% (inactive) | -137% (inactive) | 114 | -0.741 | 0.803 | -0.342 | -2.29% (inactive) | -0.32 (inactive) | 9e-06 (inactive) | 0.00478 (inactive) | inactive | 27% (inactive)
CN1C2C=C3C(C#N)=C(N)C(C#N)(C#N)[C@@H](c4ccsc4)[C@@H]3C1CC2 (stereo partly drawn) | 589 | -9.3% (inactive) | 24% (inactive) | 148 | 1.76 | -1 | -0.0532 | 28.1% (inactive) | -0.396 (inactive) | 4.1e-06 (inactive) | 0.00648 (inactive) | inactive | 6.82% (inactive)
